≈ marks a conversion by molar mass, not a printed value. Calls of active or inactive are those of the source. The rule behind the calls is not given here.
Tests used:
[1] = test system: Lichtheimia corymbifera; test: Antifungal activity against Absidia corymbifera 272 after 24 hrs by broth microdilution method; type: functional; settings: Lichtheimia corymbifera, 272, 24 h
Summary of the method: (§1)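 Broth microdilution in RPMI 1640 with glutamine, fluconazole as reference. For yeasts, MIC is ≥80% growth reduction (IC80) versus control. For filamentous fungi, the value is expressed as IC50. Readings at 24 and 48 h.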

[2] = test system: Staphylococcus epidermidis; test: Antibacterial activity against Staphylococcus epidermidis H 6966/08 after 48 hrs by broth microdilution method; type: functional; settings: H 6966/08, 48 h
Summary of the method: (§2)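 Broth microdilution in Mueller–Hinton broth, compounds dissolved in DMSO, tested over a dilution series from 500 downward. MIC taken as ≥95% growth reduction (IC95) versus drug-free control. Benzylpenicillin comparator. Readings at 24 and 48 h.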

[3] = test system: Mycobacterium avium; test: Antimycobacterial activity against isoniazid, rifampicin, ethambutol and ofloxacin-resistant Mycobacterium avium My 330/88 after 14 days; type: functional; settings: My 330/88, 336 h
Summary of the method: (§3)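 Micromethod MIC in Šula's semisynthetic medium at 37 °C. Compounds added in DMSO at 1000 down to 0.032 µmol/L. Isoniazid standard in sterile water at 0.5–250 µmol/L. Inocula: H37Rv 10^3, M. avium 10^5, M. kansasii 10^4. Read at 14 and 21 d, plus 7 d for M. kansasii.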

[4] = test system: Pichia kudriavzevii; test: Antifungal activity against Candida krusei E28 after 24 hrs by broth microdilution method; type: functional; settings: E28, 24 h; summary of the method: as §1
[5] = test system: Candida albicans; test: Antifungal activity against Candida albicans ATCC 44859 after 48 hrs by broth microdilution method; type: functional; settings: ATCC 44859, 48 h; summary of the method: as §1
[6] = test system: Staphylococcus aureus; test: Antibacterial activity against methicillin-resistant Staphylococcus aureus H 5996/08 after 24 hrs by broth microdilution method; type: functional; settings: H 5996/08, 24 h; summary of the method: as §2
[7] = test system: Mycobacterium tuberculosis; test: Antimycobacterial activity against Mycobacterium tuberculosis H37Rv My 331/88 after 21 days; type: functional; settings: H37Rv My 331/88, 504 h; summary of the method: as §3
[8] = test system: Candida tropicalis; test: Antifungal activity against Candida tropicalis 156 at 500 micromol/L after 24 to 48 hrs by broth microdilution method; type: functional, organism-based; summary of the method: as §1
[9] = test system: Enterococcus sp.; test: Antibacterial activity against Enterococcus sp. J 14365/08 at 500 micromol/L after 24 to 48 hrs by broth microdilution method; type: functional, organism-based; summary of the method: as §2
[10] = test system: Mycobacterium avium; test: Antimycobacterial activity against isoniazid, rifampicin, ethambutol and ofloxacin-resistant Mycobacterium avium My 330/88 after 21 days; type: functional; settings: My 330/88, 504 h; summary of the method: as §3
[11] = test system: Aspergillus fumigatus; test: Antifungal activity against Aspergillus fumigatus 231 after 48 hrs by broth microdilution method; type: functional; settings: Aspergillus fumigatus, 231, 48 h; summary of the method: as §1
[12] = test system: Mycobacterium kansasii; test: Antimycobacterial activity against Mycobacterium kansasii 6509/96 after 14 days; type: functional; settings: 6509/96, 336 h; summary of the method: as §3
[13] = test system: Staphylococcus aureus; test: Antibacterial activity against Staphylococcus aureus CCM 4516/08 after 48 hrs by broth microdilution method; type: functional; settings: CCM 4516/08, 48 h; summary of the method: as §2
[14] = test system: Pichia kudriavzevii; test: Antifungal activity against Candida krusei E28 after 48 hrs by broth microdilution method; type: functional; settings: E28, 48 h; summary of the method: as §1
[15] = test system: Trichophyton mentagrophytes; test: Antifungal activity against Trichophyton mentagrophytes 445 after 120 hrs by broth microdilution method; type: functional; settings: Trichophyton mentagrophytes, 445, 120 h
Summary of the method: (§4)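 Filamentous dermatophyte tested by broth microdilution in RPMI 1640 with glutamine, fluconazole as reference. Value expressed as IC50 relative to growth control. Read at 72 and 120 h.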

[16] = test system: Nakaseomyces glabratus; test: Antifungal activity against Candida glabrata 20/I at 500 micromol/L after 24 to 48 hrs by broth microdilution method; type: functional, organism-based; summary of the method: as §1
[17] = test system: Mycobacterium kansasii; test: Antimycobacterial activity against Mycobacterium kansasii 6509/96 after 7 days; type: functional; settings: 6509/96, 168 h; summary of the method: as §3
[18] = test system: Mycobacterium kansasii; test: Antimycobacterial activity against Mycobacterium kansasii 6509/96 after 21 days; type: functional; settings: 6509/96, 504 h; summary of the method: as §3
[19] = test system: Mycobacterium kansasii; test: Antimycobacterial activity against Mycobacterium kansasii My 235/80 after 21 days; type: functional; settings: My 235/80, 504 h; summary of the method: as §3
[20] = test system: Klebsiella pneumoniae; test: Antibacterial activity against ESBL-positive Klebsiella pneumoniae J 14368/08 at 500 micromol/L after 24 to 48 hrs by broth microdilution method; type: functional, organism-based; summary of the method: as §2
[21] = test system: Staphylococcus aureus; test: Antibacterial activity against Staphylococcus aureus CCM 4516/08 after 24 hrs by broth microdilution method; type: functional; settings: CCM 4516/08, 24 h; summary of the method: as §2
[22] = test system: Escherichia coli; test: Antibacterial activity against Escherichia coli CCM 4517 at 500 micromol/L after 24 to 48 hrs by broth microdilution method; type: functional, organism-based; summary of the method: as §2
[23] = test system: Staphylococcus aureus; test: Antibacterial activity against methicillin-resistant Staphylococcus aureus H 5996/08 after 48 hrs by broth microdilution method; type: functional; settings: H 5996/08, 48 h; summary of the method: as §2
[24] = test system: Staphylococcus epidermidis; test: Antibacterial activity against Staphylococcus epidermidis H 6966/08 after 24 hrs by broth microdilution method; type: functional; settings: H 6966/08, 24 h; summary of the method: as §2
[25] = test system: Trichosporon asahii; test: Antifungal activity against Trichosporon asahii 1188 after 48 hrs by broth microdilution method; type: functional; settings: Trichosporon asahii, 1188, 48 h; summary of the method: as §1
[26] = test system: Mycobacterium tuberculosis; test: Antimycobacterial activity against Mycobacterium tuberculosis H37Rv My 331/88 after 14 days; type: functional; settings: H37Rv My 331/88, 336 h; summary of the method: as §3
[27] = test system: Mycobacterium kansasii; test: Antimycobacterial activity against Mycobacterium kansasii My 235/80 after 14 days; type: functional; settings: My 235/80, 336 h; summary of the method: as §3
[28] = test system: Pseudomonas aeruginosa; test: Antibacterial activity against Pseudomonas aeruginosa CCM 1961 at 500 micromol/L after 24 to 48 hrs by broth microdilution method; type: functional, organism-based; summary of the method: as §2
[29] = test system: HepG2; test: Cytotoxicity against human HepG2 cells after 24 hrs by CellTiter assay; type: cell-based; settings: HepG2, 24 h
Summary of the method: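 HepG2 cells (passage 27–33) in MEM with 10% FBS, L-glutamine and NEAA, seeded at 1×10^4 per well. Treated next day with compounds at 0.1–100 µM (or 0.1–25 µmol/L), triplicates, <1% DMSO, for 24 h at 37 °C, 5% CO2. MTS reagent added for 2 h, absorbance read at 490 nm. IC50 taken against untreated (100%) and 10% DMSO (0%) controls.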

[30] = test system: Mycobacterium kansasii; test: Antimycobacterial activity against Mycobacterium kansasii My 235/80 after 7 days; type: functional; settings: My 235/80, 168 h; summary of the method: as §3
[31] = test system: Lichtheimia corymbifera; test: Antifungal activity against Absidia corymbifera 272 after 48 hrs by broth microdilution method; type: functional; settings: Lichtheimia corymbifera, 272, 48 h; summary of the method: as §1
[32] = test system: Candida albicans; test: Antifungal activity against Candida albicans ATCC 44859 after 24 hrs by broth microdilution method; type: functional; settings: ATCC 44859, 24 h; summary of the method: as §1
[33] = test system: Trichophyton mentagrophytes; test: Antifungal activity against Trichophyton mentagrophytes 445 after 72 hrs by broth microdilution method; type: functional; settings: Trichophyton mentagrophytes, 445, 72 h; summary of the method: as §4
[34] = test system: Aspergillus fumigatus; test: Antifungal activity against Aspergillus fumigatus 231 after 24 hrs by broth microdilution method; type: functional; settings: Aspergillus fumigatus, 231, 24 h; summary of the method: as §1
[35] = test system: Klebsiella pneumoniae; test: Antibacterial activity against Klebsiella pneumoniae D 11750/08 at 500 micromol/L after 24 to 48 hrs by broth microdilution method; type: functional, organism-based; summary of the method: as §2
[36] = test system: Trichosporon asahii; test: Antifungal activity against Trichosporon asahii 1188 after 24 hrs by broth microdilution method; type: functional; settings: Trichosporon asahii, 1188, 24 h; summary of the method: as §1

## CCOP(=O)(OCC)Oc1ccc(Cl)cc1C(=O)Nc1ccc(C(F)(F)F)cc1
[1]
  MIC50: > 250 µM
[2]
  MIC95: 31.2 µM (≈ 14.1 µg/mL)
[3]
  MIC: 4 µM (≈ 1.81 µg/mL)
[4]
  MIC80: 125 µM (≈ 56.5 µg/mL)
[5]
  MIC80: > 250 µM
[6]
  MIC95: 62.5 µM (≈ 28.2 µg/mL)
[7]
  MIC: 1 µM (≈ 0.452 µg/mL)
[8]
  Activity: inactive
[9]
  Activity: inactive
[10]
  MIC: 4 µM (≈ 1.81 µg/mL)
[11]
  MIC50: > 250 µM
[12]
  MIC: 2 µM (≈ 0.904 µg/mL)
[13]
  MIC95: 31.2 µM (≈ 14.1 µg/mL)
[14]
  MIC80: > 250 µM
[15]
  MIC50: 31.2 µM (≈ 14.1 µg/mL)
[16]
  Activity: inactive
[17]
  MIC: 2 µM (≈ 0.904 µg/mL)
[18]
  MIC: 2 µM (≈ 0.904 µg/mL)
[19]
  MIC: 2 µM (≈ 0.904 µg/mL)
[20]
  Activity: inactive
[21]
  MIC95: 31.2 µM (≈ 14.1 µg/mL)
[22]
  Activity: inactive
[23]
  MIC95: 62.5 µM (≈ 28.2 µg/mL)
[24]
  MIC95: 31.2 µM (≈ 14.1 µg/mL)
[25]
  MIC80: 250 µM (≈ 113 µg/mL)
[26]
  MIC: 1 µM (≈ 0.452 µg/mL)
[27]
  MIC: 2 µM (≈ 0.904 µg/mL)
[28]
  Activity: inactive
[29]
  IC50: 2.33 µM
[30]
  MIC: 1 µM (≈ 0.452 µg/mL)
[31]
  MIC50: > 250 µM
[32]
  MIC80: 125 µM (≈ 56.5 µg/mL)
[33]
  MIC50: 31.2 µM (≈ 14.1 µg/mL)
[34]
  MIC50: > 250 µM
[35]
  Activity: inactive
[36]
  MIC80: 125 µM (≈ 56.5 µg/mL)

## CCOP(=O)(OCC)Oc1ccc(Br)cc1C(=O)Nc1ccc(F)cc1
[1]
  MIC50: > 500 µM
[2]
  MIC95: > 500 µM
[3]
  MIC: 32 µM (≈ 14.3 µg/mL)
[4]
  MIC80: > 500 µM
[5]
  MIC80: > 500 µM
[6]
  MIC95: 500 µM (≈ 223 µg/mL)
[7]
  MIC: 8 µM (≈ 3.57 µg/mL)
[8]
  Activity: inactive
[9]
  Activity: inactive
[10]
  MIC: 32 µM (≈ 14.3 µg/mL)
[11]
  MIC50: > 500 µM
[12]
  MIC: 8 µM (≈ 3.57 µg/mL)
[13]
  MIC95: > 500 µM
[14]
  MIC80: > 500 µM
[15]
  MIC50: 500 µM (≈ 223 µg/mL)
[16]
  Activity: inactive
[17]
  MIC: 8 µM (≈ 3.57 µg/mL)
[18]
  MIC: 16 µM (≈ 7.14 µg/mL)
[19]
  MIC: 16 µM (≈ 7.14 µg/mL)
[20]
  Activity: inactive
[21]
  MIC95: > 500 µM
[22]
  Activity: inactive
[23]
  MIC95: 500 µM (≈ 223 µg/mL)
[24]
  MIC95: > 500 µM
[25]
  MIC80: > 500 µM
[26]
  MIC: 8 µM (≈ 3.57 µg/mL)
[27]
  MIC: 16 µM (≈ 7.14 µg/mL)
[28]
  Activity: inactive
[29]
  IC50: 7.4 µM
[30]
  MIC: 8 µM (≈ 3.57 µg/mL)
[31]
  MIC50: > 500 µM
[32]
  MIC80: > 500 µM
[33]
  MIC50: 500 µM (≈ 223 µg/mL)
[34]
  MIC50: > 500 µM
[35]
  Activity: inactive
[36]
  MIC80: > 500 µM

Source: ChEMBL document CHEMBL3102784, “Salicylanilide diethyl phosphates: synthesis, antimicrobial activity and cytotoxicity” (Bioorg Med Chem, 2014)
